Experimental findings from ChEMBL document CHEMBL1151422, “Effect of antimicrobial compounds on Balamuthia mandrillaris encystment and human brain microvascular endothelial cell cytopathogenicity” (Antimicrob Agents Chemother, 2007) are described below.

Molecules are shown by their SMILES.

In series [1] the test system is Balamuthia mandrillaris. Kind of series: Antimicrobial activity against Balamuthia mandrillaris ATCC 50209 infected in HBMEC assessed as inhibition of amoeba-induced cytopathogenicity at 5 ug/mL after 24 hrs by LDH release assay. In kind it is functional. Conditions: ATCC 50209, 24 h. Summed up:
(§1)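 B. mandrillaris ATCC 50209 (grown on host-cell feeder layers) pretreated with drug for 45 min in serum-free medium, then added at 10^5 amoebae/well, with inhibitor still present, to primary HBMEC monolayers (RPMI 1640, 10% FBS, 10% NuSerum). Incubation at 37°C, 5% CO2, up to 24 h. Cytotoxicity read as LDH release into supernatant. Percent inhibition is relative to amoebae alone; mean ± SE.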

The test system of series [2] is Balamuthia mandrillaris. In words: Antimicrobial activity against Balamuthia mandrillaris ATCC 50209 infected in HBMEC assessed as inhibition of amoeba-induced cytopathogenicity at 10 ug/mL after 24 hrs by LDH release assay. Conditions: ATCC 50209, 24 h. In kind it is functional. Put shortly:
as §1
(In general: Cytopathic effects are the visible damage that an infection or toxin causes in cultured cells.)

Series [3] relates to Balamuthia mandrillaris. Kind of series: Antimicrobial activity against Balamuthia mandrillaris ATCC 50209 infected in HBMEC assessed as inhibition of encystment at 5 ug/mL after 7 days. It is filed as functional. Conditions: ATCC 50209, 168 h. Put shortly: (§2)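 Trophozoites (>95%) held at 2 × 10^5/ml in RPMI 1640 with drug at 37°C for 48 h. SDS (0.5% final) lyses the remaining trophozoites, and a hemocytometer count is taken before and after SDS. % encystment = post-SDS/pre-SDS × 100, and percent inhibition is calculated from it; mean ± SE. For viability, cysts made before SDS were placed on HBMEC monolayers for up to 7 days and watched for trophozoite emergence.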

Series [4] relates to Balamuthia mandrillaris. Kind of series: Antimicrobial activity against Balamuthia mandrillaris ATCC 50209 infected in HBMEC assessed as inhibition of encystment at 10 ug/mL after 7 days. In kind it is functional. Conditions: ATCC 50209, 168 h. Summed up:
as §2

Series [5] relates to Balamuthia mandrillaris. Kind of series: Antimicrobial activity against Balamuthia mandrillaris ATCC 50209 infected in HBMEC assessed as inhibition of encystment at 200 uM after 7 days. In kind it is functional. Conditions: ATCC 50209, 168 h. Summed up: as §2
For series [6], the system named is Balamuthia mandrillaris. In words: Antimicrobial activity against Balamuthia mandrillaris ATCC 50209 infected in HBMEC assessed as inhibition of amoeba-induced cytopathogenicity at 200 uM after 24 hrs by LDH release assay. It is filed as functional. Conditions: ATCC 50209, 24 h. Summed up: as §1
Series [7] relates to Balamuthia mandrillaris. Kind of series: Antimicrobial activity against Balamuthia mandrillaris ATCC 50209 infected in HBMEC assessed as inhibition of amoeba-induced cytopathogenicity at 100 uM after 24 hrs by LDH release assay. Conditions: ATCC 50209, 24 h. It is filed as functional. Put shortly: as §1
In series [8] the test system is Balamuthia mandrillaris. Kind of series: Antimicrobial activity against Balamuthia mandrillaris ATCC 50209 infected in HBMEC assessed as inhibition of encystment at 500 uM after 7 days. Conditions: ATCC 50209, 168 h. In kind it is functional. Put shortly: as §2
In series [9] the test system is Balamuthia mandrillaris. Kind of series: Antimicrobial activity against Balamuthia mandrillaris ATCC 50209 infected in HBMEC assessed as inhibition of encystment at 100 uM after 7 days. It is filed as functional. Conditions: ATCC 50209, 168 h. Summed up:
as §2

Series [10] relates to Balamuthia mandrillaris. In words: Antimicrobial activity against Balamuthia mandrillaris ATCC 50209 infected in HBMEC assessed as inhibition of amoeba-induced cytopathogenicity at 10 uM after 24 hrs by LDH release assay. It is filed as functional. Conditions: ATCC 50209, 24 h. Put shortly: as §1
In series [11] the test system is Balamuthia mandrillaris. In words: Antimicrobial activity against Balamuthia mandrillaris ATCC 50209 infected in HBMEC assessed as inhibition of encystment at 10 uM […]. In kind it is functional. Summed up:
as §2

Series [12] relates to Balamuthia mandrillaris. In words: Antimicrobial activity against Balamuthia mandrillaris ATCC 50209 infected in HBMEC assessed as inhibition of amoeba-induced cytopathogenicity at 50 uM after 24 hrs by LDH release assay. It is filed as functional. Conditions: ATCC 50209, 24 h. Put shortly:
as §1

Series [13] relates to Balamuthia mandrillaris. Kind of series: Antimicrobial activity against Balamuthia mandrillaris ATCC 50209 infected in HBMEC assessed as inhibition of encystment at 50 uM after 7 days. It is filed as functional. Conditions: ATCC 50209, 168 h. Put shortly:
as §2

Series [14] in a line: Cytotoxicity against HBMEC assessed as LDH release at 10 ug/mL. Conditions: human. (In general: LDH in the medium is a marker of cell lysis.)

Turning to `C[C@@H]1CC[C@H]2[C@@H](C)C(=O)O[C@@H]3O[C@@]4(C)CC[C@@H]1[C@]32OO4` [ARTEMISININ], the values for the inhibition at 5 µg/mL in [1] and in [3] were 34% and 37%, respectively. Also, the inhibition (commonly the relative decrease from the control value, in per cent) at 10 µg/mL came out at 45% in [2] and 52% in [4].
For the molecule `CCC[C@@H]1C[C@@H](C(=O)N[C@@H]([C@H]2O[C@H](SC)[C@H](O)[C@@H](O)[C@H]2O)[C@H](C)Cl)N(C)C1` [CLINDAMYCIN], the inhibition at 5 µg/mL in series [1] was determined as 16%; in series [3], 4%. In addition, the inhibition at 10 µg/mL in series [2] was 10%; in series [4], 0%.
Consider `C[C@@H]1C[C@@H]([C@H](O)CC2CC(=O)NC(=O)C2)C(=O)[C@@H](C)C1` [CYCLOHEXIMIDE], for which the figures for the inhibition at 200 µM in series [5] and in [6] were 95% and 0%, respectively. The inhibition at 100 µM in [7] worked out at 44%; in [9], 94%. Also, the inhibition at 500 µM in [8] turned out to be 98.4%.
With `C=C1[C@@H](C)[C@H]2[C@H](Cc3ccccc3)NC(=O)[C@]23[C@H](OC(C)=O)/C=C/[C@@](C)(O)C(=O)[C@@H](C)C/C=C/[C@H]3[C@@H]1O` [CYTOCHALASIN D], the inhibition at 10 µM is 13% in series [10] and 42% in [11]. For the same molecule, the inhibition at 100 µM in series [9] came to 76%. The inhibition at 50 µM in [12] was found to be 42%; in series [13], 64%.
On to `Nc1nc(=O)[nH]cc1F` [FLUCYTOSINE], for which the inhibition at 5 µg/mL in series [1] was 20%; in series [3], 43%. In addition, the inhibition at 10 µg/mL stood at 61% in series [2] and 56% in series [4].
For the molecule `CC(=O)N1CCN(c2ccc(OCC3COC(Cn4ccnc4)(c4ccc(Cl)cc4Cl)O3)cc2)CC1` (configuration not stated) [KETOCONAZOLE], the inhibition at 5 µg/mL in series [1] came to 14%; in [3], 0%. The inhibition at 10 µg/mL was determined as 88.5% in series [2] and 0% in series [4]. Also, in series [14], the Activity is reported as less than 5%.
